# An excerpt weighted towards active compounds, which were near 4.6% of everything screened.
# TAAR1 antagonist = antagonists of human TAAR1; CHO RD-HGA16 TAAR1, Fluo-8 calcium fluorescence, antagonist; inhibition, % at 3 µM; Q96RJ0; AID 624466; hit rate 1.5% among 360,000;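 active = inhibition above a per-plate cutoff, the mean inhibition of test compounds on that plate plus 3 SD, cut at about 49% in these data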;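 also: 0% = DMSO plus EC80 beta-PEA response and 100% = DMSO alone without agonist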
#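 Test system – hTAAR1-expressing CHO RD-HGA16 cells, Gα16-coupled · Also added – β-PEA at EC80 concentration, post-compound challenge · Compound – 3 µM, single point · Incubation – dye loading 75 min at 37 °C, then 30 min room temperature · Measured by – Fluo-8 intracellular calcium dye fluorescence, real-time kinetic reads · Benchmarks – vehicle and agonist controls · Replicates – singlicate, one well per test compound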
# TAAR1 ag = agonists of human TAAR1; hit rate 0.99% among 360,000; AID 624467; CHO RD-HGA16 TAAR1, Fluo-8 calcium fluorescence; vehicle wells 0%, saturating PEA agonist 100%; activation, % at 3 µM; Q96RJ0;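 active = activation above the mean activation of all test compounds in the run plus 3 SD, cut at about 38% in these data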
#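 Test system: RD-HGA16 (CHO) cells co-expressing Gα16 and hTAAR1 | Doses: Single dose, 3 µM | Schedule: 17-24 h seeding, 75 min 37 °C dye, 30 min RT | Evaluation: % activation from peak over basal fluorescence ratio, DMSO-to-PEA scaled | Technique: Kinetic Fluo-8 calcium fluorescence | Benchmarks: Low control DMSO, high control PEA (EC100)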
# CHO parental Ca = counter-screen: ATP calcium response change in parental CHO cells; inhibition, % at 5.6 µM; parental CHO-K1, ATP-induced calcium, Fluo-8 fluorescence; hit rate 0.63% among 330,000;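 active = inhibition above that plate's mean sample inhibition plus 3 SD, cut at about 26% in these data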;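 also: 0% = ATP-challenged DMSO wells and 100% = DMSO wells without ATP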
#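 Test system: parental CHO cells; detection: calcium-sensitive Fluo-8 fluorescence; evaluation: percent inhibition of calcium signal; also added: ATP as calcium-mobilizing challenge; repeats: one well per compound; control set: ATP-challenged DMSO wells low, unchallenged DMSO wells high; compound: single nominal dose of 5.6 µM per compound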
# OX1R antag-1 = blocks the human orexin 1 receptor. inhibition, % at 5 µM. AID 434989. O43613. CHO/OX1R cells, Fluo-8 calcium fluorescence, orexin A. hit rate 0.43% among 330,000;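 active = inhibition above its plate's threshold, mean inhibition of all tested compounds on the plate plus 3 SD, cut at about 37% in these data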;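 also: 0% = orexin A challenge wells and 100% = SB-334867-A antagonist wells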
# Target sequence (O43613 whole entry, looked up): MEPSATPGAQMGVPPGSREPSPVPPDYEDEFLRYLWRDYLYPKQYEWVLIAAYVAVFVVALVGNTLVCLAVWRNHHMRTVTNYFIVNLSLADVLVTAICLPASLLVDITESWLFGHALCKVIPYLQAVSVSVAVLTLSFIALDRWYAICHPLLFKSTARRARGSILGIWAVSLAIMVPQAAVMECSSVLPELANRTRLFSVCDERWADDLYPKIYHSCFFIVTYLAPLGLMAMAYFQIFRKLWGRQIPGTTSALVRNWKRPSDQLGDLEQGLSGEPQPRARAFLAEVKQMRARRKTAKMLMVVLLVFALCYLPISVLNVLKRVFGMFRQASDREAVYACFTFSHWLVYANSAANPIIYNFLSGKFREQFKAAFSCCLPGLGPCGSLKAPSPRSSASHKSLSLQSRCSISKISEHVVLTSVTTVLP
# GPR7 antag = blocks human GPR7 receptor signaling | GPR7-expressing cells, fluorescence antagonist assay | inhibition, % at 4.4 µM | hit rate 1.1% among 290,000 | AID 1861; in the data active = inhibition above about 16%, passing the limit was not always enough;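 also: cells stimulated with the agonist NPW; 0% = agonist with vehicle and 100% = vehicle without agonist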
# Target sequence (P48145 whole entry, looked up): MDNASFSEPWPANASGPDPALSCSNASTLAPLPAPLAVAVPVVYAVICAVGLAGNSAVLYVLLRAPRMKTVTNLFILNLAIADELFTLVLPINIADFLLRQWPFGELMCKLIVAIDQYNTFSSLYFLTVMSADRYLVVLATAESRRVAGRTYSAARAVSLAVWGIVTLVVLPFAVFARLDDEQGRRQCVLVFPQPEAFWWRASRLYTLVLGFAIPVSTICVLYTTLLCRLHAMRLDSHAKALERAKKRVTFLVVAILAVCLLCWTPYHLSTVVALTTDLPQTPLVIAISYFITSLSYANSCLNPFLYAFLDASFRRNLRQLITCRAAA
# OX1R antag-2 = blocks the human orexin 1 receptor | OX1R-expressing cells, FRET antagonist read-out | hit rate 1.8% among 330,000 | AID 485270 | inhibition, % at 6.6 µM | O43613; in the data active = inhibition mostly above about 38%, no sharp cut-off; inactive = mostly below about 40%;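 also: 0% = agonist challenge alone and 100% = reference antagonist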
# TAAR1 nonsel count = nonselective antagonist in TAAR1 antagonist counter-screen; shares compounds with TAAR1 antagonist; counterscreen cell line, calcium fluorescence, antagonist mode; inhibition, % at 3 µM; hit rate 77% among 2,400; AID 651780; in the data active = inhibition above about 22%;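 also: CHO-Ga16 host cells stimulated with ATP at an EC80 level; 0% = agonist EC80 plus vehicle and 100% = vehicle without agonist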
# TAAR1 ant conf = confirmation of human TAAR1 antagonists. TAAR1-expressing cells, fluorescence antagonist read-out. inhibition, % at 3 µM. hit rate 40% among 2,400. shares compounds with TAAR1 antagonist; in the data active = inhibition above about 49%;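 also: CHO-Ga16 host cells challenged with agonist PEA near its EC80; 0% = agonist at EC80 plus vehicle and 100% = vehicle with no agonist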
# Ga16 nonsel ag = counter-screen for TAAR1 antagonists: nonselective Ga16 agonists; shares compounds with TAAR1 antagonist; Ga16-expressing cells, calcium fluorescence, agonist counterscreen; activation, % at 3 µM; hit rate 18% among 2,400; in the data active = activation above about 12%;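 also: 0% = vehicle wells and 100% = saturating stimulus response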
# TAAR1 ag count = TAAR1 agonism, antagonist counter-screen | shares compounds with TAAR1 antagonist | hTAAR1 cell line, fluorescence activation, agonist mode | activation, % at 3 µM | hit rate 2% among 2,400 | AID 651955; in the data active = activation above about 37%;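 also: CHO cells stably expressing TAAR1 with calcium dye readout; 0% = DMSO vehicle and 100% = full agonist response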
# * marks the source's active call; other numbers are inactive results; nt = not tested or not shown.
SMILES,TAAR1 antagonist,TAAR1 ag,CHO parental Ca,OX1R antag-1,GPR7 antag,OX1R antag-2,TAAR1 nonsel count,TAAR1 ant conf,Ga16 nonsel ag,TAAR1 ag count
NS(=O)(=O)c1cccc(NC(=O)c2cc(-c3cccs3)nc3ccccc23)c1,67*,11,-9,-5,-15,17,37*,50*,8,10
COC(=O)CCCC[C@@H]1O[C@H](CCc2ccccc2)CC2=C1C(=O)OC(C)(C)O2,61*,6,nt,nt,nt,nt,26*,50*,4,5
NNC(=O)C12CC3CC(C1)CC(n1ncnn1)(C3)C2,-17,2,-24,-16,-12,10,nt,nt,nt,nt
CN(C)c1ccc(C(=O)N(Cc2ccccc2)Cc2ccccc2)cc1,13,1,-13,-36,-8,-1,nt,nt,nt,nt
CCCN(CCC)C(=O)Cn1c2ccccc2c2nc(=O)cc(C)n21,2,1,-13,-23,-1,5,nt,nt,nt,nt
COc1cccc(NC(=O)CN2CCN(c3ccc(F)cc3)CC2)c1,-19,6,-23,-18,-5,24,nt,nt,nt,nt
CCNC(=O)C(=O)NCCc1ccc(Cl)cc1,12,7,-2,10,-3,10,nt,nt,nt,nt
CCOCCCNC(=O)Cn1cc2c(n1)CCCCC2,-14,0,-5,-8,-9,11,nt,nt,nt,nt
COc1ccc(-c2nc(C(=O)NCC3CCCO3)cc3c2[nH]c2ccccc23)cc1 (centres undefined),67*,3,-9,-11,-2,22,25*,43,4,0
C=CCn1c(=S)[nH]c2cc(C(=O)Nc3ccc(F)cc3)ccc2c1=O,62*,18,14,-6,3,12,35*,38,15*,18
CCOc1ccccc1N1CCN(C(=O)c2cc(S(=O)(=O)N(C)C)ccc2N2CCCC2)CC1,57*,19,-13,-27,nt,-1,20,47,9,9
CS(=O)(=O)N1CCN(c2ccccc2NC(=S)NC(=O)c2ccco2)CC1,49*,16,-20,-18,-5,-2,29*,44,9,8
O=C1CCCN2N=C(SCC(=O)Nc3cccc(Cl)c3)SC2=N1,-9,13,-6,-17,6,17,nt,nt,nt,nt
COc1ccccc1N1CCN(C(=O)c2ccc(Br)o2)CC1,101*,-3,4,-8,nt,8,9,15,11,15
COc1ccc(-c2ccc(C(=O)NCC3CCOCC3)c3occc23)c(C)c1,59*,6,nt,nt,nt,nt,32*,58*,9,12
O=C(Nc1ccc(N2CCN(C(=O)c3ccco3)CC2)c(Cl)c1)c1cc2ccccc2o1,84*,16,36*,18,18,72*,41*,67*,10,10
O=C(Cn1nnc(-c2ccccc2F)n1)Nc1ccc2c(c1)OCO2,-6,5,-10,-6,-3,12,nt,nt,nt,nt
C=CC[C@H](CC(=O)N(CCO)Cc1ccccc1)C(=O)N[C@@H](COC(=O)[C@@H](CC=C)CC(=O)OC(C)(C)C)Cc1c[nH]c2ccccc12,68*,22,-6,15,nt,1,32*,48,7,3
O=[N+]([O-])c1cccnc1S(=O)(=O)c1ccccc1,-1,0,21,10,12,34,nt,nt,nt,nt
O=C(CSc1ccc2c(c1)OCCO2)N1CCN(c2ccccc2O)CC1,10,8,nt,nt,nt,nt,nt,nt,nt,nt
O=C(Nc1cccc(Cl)c1)N(Cc1nc2ccccc2c(=O)[nH]1)Cc1cccs1,51*,10,-13,-34,-3,15,30*,44,10,12
Cn1c(-c2ccccc2)c(Sc2ccccc2)c2cc(-c3ccc4cc[nH]c4c3)ccc21,-14,1,nt,nt,nt,nt,nt,nt,nt,nt
COc1ccc2nc(-c3ccc(CN4CCC(c5nc6ccccc6[nH]5)CC4)cc3)c(-c3ccccc3)nc2c1,76*,17,nt,nt,nt,nt,34*,40,11,20
Cc1ccc(-c2nc(C(=O)NCC3CCCO3)cc3c2[nH]c2ccccc23)cc1 (centres undefined),76*,4,-5,-15,-11,50*,35*,55*,5,1
O=[N+]([O-])c1cc(C(F)(F)F)ccc1NCCCN1CCOCC1,-5,7,-13,-29,-1,26,nt,nt,nt,nt
SMILES,TAAR1 antagonist,TAAR1 ag,CHO parental Ca,OX1R antag-1,GPR7 antag,OX1R antag-2,TAAR1 nonsel count,TAAR1 ant conf,Ga16 nonsel ag,TAAR1 ag count
COc1cc(NC(=O)c2cc3ccccc3o2)c(OC)cc1Cl,55*,10,-23,-13,-12,-5,17,54*,0,1
COc1ccc(S(=O)(=O)NCCCCCC(=O)NCCCN2CCOCC2)cc1,nt,nt,-14,15,8,6,nt,nt,nt,nt
Cc1cc(C)cc(OCC(=O)Nc2cccc(-c3nc4ncccc4o3)c2)c1,70*,7,-1,-22,-14,19,31*,58*,10,13
CC(C)c1ccc(/C=C2\SC(=O)N(CC(=O)NCCCn3ccnc3)C2=O)cc1,-22,2,-6,-23,-11,12,nt,nt,nt,nt
O=C(Nc1ccc(C(=O)O)cc1)/C(=C\c1ccc2c(c1)OCO2)NC(=O)c1ccccc1Cl,-7,0,nt,nt,nt,nt,nt,nt,nt,nt
CC(C)Oc1ccccc1/C=N/NC(=O)C1CC1,104*,1,-5,-13,nt,15,6,-7,5,8
COc1cc(C2c3cc(O)c(OC)cc3CC(C(=O)O)C2CO)ccc1O (centres undefined),-15,8,nt,nt,nt,nt,nt,nt,nt,nt
